Data reported in ChEMBL document CHEMBL1131002, “2beta-Substituted analogues of 4'-iodococaine: synthesis and dopamine transporter binding potencies” (J Med Chem, 1998).

Target: T1, Monoamine transporters; Norepininephrine & dopamine (Rattus norvegicus) (UniProt P23977+Q9WTR4)
Assay: (§1) Selectivity for Norepinephrine and Dopamine Transporters was evaluated
Type: protein assay
Target sequence in this assay (P23977 whole entry): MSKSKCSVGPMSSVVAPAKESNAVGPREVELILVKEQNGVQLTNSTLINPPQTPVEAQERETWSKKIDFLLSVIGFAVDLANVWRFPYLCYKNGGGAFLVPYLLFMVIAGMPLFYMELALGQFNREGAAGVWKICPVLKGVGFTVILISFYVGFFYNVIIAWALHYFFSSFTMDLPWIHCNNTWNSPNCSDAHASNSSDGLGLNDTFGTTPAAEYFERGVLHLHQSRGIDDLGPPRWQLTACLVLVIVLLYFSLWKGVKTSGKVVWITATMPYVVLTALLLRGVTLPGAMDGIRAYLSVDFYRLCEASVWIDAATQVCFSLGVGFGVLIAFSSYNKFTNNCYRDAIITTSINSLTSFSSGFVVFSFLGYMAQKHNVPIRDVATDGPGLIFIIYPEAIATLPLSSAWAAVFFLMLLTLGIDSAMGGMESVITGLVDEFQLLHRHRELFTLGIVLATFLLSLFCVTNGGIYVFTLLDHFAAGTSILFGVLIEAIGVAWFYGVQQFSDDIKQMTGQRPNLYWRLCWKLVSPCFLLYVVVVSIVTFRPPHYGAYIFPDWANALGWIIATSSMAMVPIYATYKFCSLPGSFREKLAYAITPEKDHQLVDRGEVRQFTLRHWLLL
Target sequence in this assay (Q9WTR4 1-597): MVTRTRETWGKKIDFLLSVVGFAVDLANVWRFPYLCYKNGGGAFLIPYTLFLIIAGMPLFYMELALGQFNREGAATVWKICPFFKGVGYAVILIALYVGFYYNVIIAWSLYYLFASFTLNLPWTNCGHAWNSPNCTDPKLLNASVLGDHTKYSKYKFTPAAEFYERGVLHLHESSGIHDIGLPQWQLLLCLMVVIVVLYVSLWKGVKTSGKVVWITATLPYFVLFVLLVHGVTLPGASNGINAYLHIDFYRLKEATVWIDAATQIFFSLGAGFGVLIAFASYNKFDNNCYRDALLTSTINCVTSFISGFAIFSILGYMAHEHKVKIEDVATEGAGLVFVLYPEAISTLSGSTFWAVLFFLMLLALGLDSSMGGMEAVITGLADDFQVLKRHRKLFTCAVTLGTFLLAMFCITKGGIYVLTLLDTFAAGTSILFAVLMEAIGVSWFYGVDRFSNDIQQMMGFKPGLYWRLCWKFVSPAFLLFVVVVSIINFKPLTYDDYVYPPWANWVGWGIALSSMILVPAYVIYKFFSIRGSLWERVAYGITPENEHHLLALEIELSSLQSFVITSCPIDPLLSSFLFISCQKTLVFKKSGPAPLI

Row | Compound | Selectivity
1 | COC(=O)[C@@H]1C2CCC(C[C@@H]1OC(=O)c1ccc(I)cc1)N2C (stereo not given in full) | 0.4
2 | COC(=O)[C@@H]1C2CCC(C[C@@H]1OC(=O)c1ccccc1O)N2C (stereo not given in full) | 5.7
3 | CC(C)OC(=O)[C@@H]1C2CCC(C[C@@H]1OC(=O)c1ccc(I)cc1O)N2C (stereo not given in full) | 6.8
4 | COC(=O)[C@@H]1C2CCC(C[C@@H]1OC(=O)c1ccc(I)cc1O)N2C (stereo not given in full) | 0.9

Target: Norepinephrine transporter (Rattus norvegicus, UniProt Q9WTR4)
Assay: Inhibition of norepinephrine Transporter Affinity against rat whole brain using [3H]nisoxetine radioligand
How it was run: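 Whole brain minus cerebellum membranes in 50 mM Tris-HCl pH 7.4 with 300 mM NaCl and 5 mM KCl. Displacement of 0.7 nM [3H]nisoxetine. Incubated 40 min at 25 °C, then filtered on BSA-soaked GF/B. 1 μM desipramine defined nonspecific binding.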

Chain of Norepinephrine transporter (Q9WTR4 whole entry): as the sequence (Q9WTR4 1-597) above

Row | Compound | IC50 [nM]
5 | COC(=O)[C@H]1[C@@H](c2ccc(F)cc2)C[C@H]2CC[C@H]1N2C | 258
6 | COC(=O)[C@@H]1C2CCC(C[C@@H]1OC(=O)c1ccc(I)cc1)N2C (stereo not given in full) | 18500
7 | COC(=O)[C@@H]1C2CCC(C[C@@H]1OC(=O)c1ccccc1O)N2C (stereo not given in full) | 48
8 | CC(C)OC(=O)[C@@H]1C2CCC(C[C@@H]1OC(=O)c1ccc(I)cc1O)N2C (stereo not given in full) | 34800
9 | COC(=O)[C@@H]1C2CCC(C[C@@H]1OC(=O)c1ccc(I)cc1O)N2C (stereo not given in full) | 1020

Target: Sodium-dependent serotonin transporter (Rattus norvegicus, UniProt P31652)
Assay: Inhibition of serotonin Transporter Affinity against rat whole brain using [3H]paroxetine as radioligand

Chain of Sodium-dependent serotonin transporter (P31652 whole entry): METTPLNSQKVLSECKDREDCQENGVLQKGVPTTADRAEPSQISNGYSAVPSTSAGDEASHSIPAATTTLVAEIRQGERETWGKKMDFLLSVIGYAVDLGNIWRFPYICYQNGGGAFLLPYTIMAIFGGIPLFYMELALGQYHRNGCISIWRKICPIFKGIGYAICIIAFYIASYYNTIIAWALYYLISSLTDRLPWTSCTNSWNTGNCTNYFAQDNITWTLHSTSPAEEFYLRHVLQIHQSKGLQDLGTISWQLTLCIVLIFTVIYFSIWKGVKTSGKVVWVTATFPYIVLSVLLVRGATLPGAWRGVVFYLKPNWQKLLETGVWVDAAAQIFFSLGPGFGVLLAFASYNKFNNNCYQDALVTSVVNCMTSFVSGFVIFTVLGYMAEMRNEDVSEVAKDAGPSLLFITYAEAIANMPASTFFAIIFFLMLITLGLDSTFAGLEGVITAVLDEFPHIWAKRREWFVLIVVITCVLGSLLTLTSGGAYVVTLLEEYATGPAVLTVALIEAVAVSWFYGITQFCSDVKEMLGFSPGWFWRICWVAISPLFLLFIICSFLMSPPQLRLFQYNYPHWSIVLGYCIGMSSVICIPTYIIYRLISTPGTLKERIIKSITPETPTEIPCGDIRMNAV

Row | Compound | IC50 [nM]
10 | COC(=O)[C@@H]1C2CCC(C[C@@H]1OC(=O)c1ccc(I)cc1)N2C (stereo not given in full) | 1050
11 | COC(=O)[C@@H]1C2CCC(C[C@@H]1OC(=O)c1ccccc1O)N2C (stereo not given in full) | 143
12 | CC(C)OC(=O)[C@@H]1C2CCC(C[C@@H]1OC(=O)c1ccc(I)cc1O)N2C (stereo not given in full) | 4510
13 | COC(=O)[C@@H]1C2CCC(C[C@@H]1OC(=O)c1ccc(I)cc1O)N2C (stereo not given in full) | 195

Target: T1, Monoamine transporters; Norepininephrine & dopamine (Rattus norvegicus)
Assay: as §1
Type: protein assay

Row | Compound | Selectivity
14 | COC(=O)[C@@H]1C2CCC(C[C@@H]1OC(=O)c1ccc(I)cc1)N2C (stereo not given in full) | 7.3
15 | COC(=O)[C@@H]1C2CCC(C[C@@H]1OC(=O)c1ccccc1O)N2C (stereo not given in full) | 1.9
16 | CC(C)OC(=O)[C@@H]1C2CCC(C[C@@H]1OC(=O)c1ccc(I)cc1O)N2C (stereo not given in full) | 52.5
17 | COC(=O)[C@@H]1C2CCC(C[C@@H]1OC(=O)c1ccc(I)cc1O)N2C (stereo not given in full) | 4.7

Target: Sodium-dependent dopamine transporter (Rattus norvegicus, UniProt P23977)
Assay: Inhibition of dopamine Transporter Affinity against rat whole brain using [3H]WIN-35428 as radioligand
Type: tissue-based

Chain of Sodium-dependent dopamine transporter (P23977 whole entry): as the sequence (P23977 whole entry) above

Row | Compound | IC50 [nM]
18 | CC[C@@H]1C2CCC(C[C@@H]1OC(=O)c1ccc(I)cc1)N2C (stereo not given in full) | 2690
19 | CN1C2CCC1[C@@H](CO)[C@@H](OC(=O)c1ccc(I)cc1)C2 (stereo not given in full) | 6210
20 | CNC(=O)[C@@H]1C2CCC(C[C@@H]1OC(=O)c1ccc(I)cc1)N2C (stereo not given in full) | > 100000
21 | C=C[C@@H]1C2CCC(C[C@@H]1OC(=O)c1ccc(I)cc1)N2C (stereo not given in full) | 2170
22 | CN1C2CCC1[C@@H](c1nc(-c3ccccc3)no1)[C@@H](OC(=O)c1ccc(I)cc1)C2 (stereo not given in full) | 3460
23 | CN1C2CCC1[C@@H](C(=O)OCc1ccccc1)[C@@H](OC(=O)c1ccc(I)cc1)C2 (stereo not given in full) | 4600
24 | CN1C2CCC1[C@@H](C(=O)Oc1ccccc1)[C@@H](OC(=O)c1ccc(I)cc1)C2 (stereo not given in full) | 2020
25 | CC(C)OC(=O)[C@@H]1C2CCC(C[C@@H]1OC(=O)c1ccc(I)cc1)N2C (stereo not given in full) | 1380
26 | COC(=O)[C@@H]1C2CCC(C[C@@H]1OC(=O)c1ccccc1O)N2C (stereo not given in full) | 25
27 | CC(C)OC(=O)[C@@H]1C2CCC(C[C@@H]1OC(=O)c1ccc(I)cc1O)N2C (stereo not given in full) | 663
28 | CC(=O)OC[C@@H]1C2CCC(C[C@@H]1OC(=O)c1ccc(I)cc1)N2C (stereo not given in full) | 3000
29 | COC(=O)[C@@H]1C2CCC(C[C@@H]1OC(=O)c1ccc(I)cc1O)N2C (stereo not given in full) | 215
30 | CCOC(=O)[C@@H]1C2CCC(C[C@@H]1OC(=O)c1ccc(I)cc1)N2C (stereo not given in full) | 2030
